# Measurements gathered from unrelated publications.
# Protocols differ between the studies behind these lines.
# Medium: plasma
SMILES,system,setting,Cmax
COc1nc(-c2cc(C)c(N[C@@H](C)c3cc(F)cc(F)c3)nn2)ccc1-n1cnc(C)c1,male Sprague-Dawley rat,"intravenous, 1 mg/kg, single dose",3570 ng/mL
O=C(Nc1cc(F)c(F)c(F)c1)c1ccc(F)c(S(=O)(=O)NCc2cccc(B(O)O)c2)c1,male Sprague-Dawley rat,"oral, 20 mg/kg",46.3 ng/mL
COCCOC(=O)C1=C(C)NC(C)=C(C(=O)OC(C)C)C1c1cccc([N+](=O)[O-])c1 (stereo not shown),male Sprague-Dawley rat,"oral, 12 mg/kg",85 ng/mL
CNC(=O)c1c(C)oc2cc(Oc3ncnc4cc(OC)c(OC)cc34)ccc12,Sprague-Dawley rat,"oral, 1 mg/kg, single dose",712 ng/mL
Cc1ccc(S(=O)(=O)n2cc3c4c2C(=O)C(NCc2ccc(Cl)cc2)=CC4=NCC3)cc1,rat,"intravenous, 5 mg/kg, single dose",1240 ng/mL
COCc1nn(Cc2ccc(Cn3ccccc3=O)cc2)cc1C(=O)NCc1nccc(OC)c1F,male Sprague-Dawley rat,"oral, 10 mg/kg",1940 ng/mL
COc1cc2c3c(n(CCCN4CCOCC4)c(=O)c2cc1OC)-c1cc2c(cc1C3=O)OCO2,female Fischer 344 rat,"intravenous, 24 mg/m², single dose",568 ng/mL
COc1ccnc(CNC(=O)c2cn(Cc3ccc(Cn4ccccc4=O)cc3)nc2C(F)(F)F)c1F,male Sprague-Dawley rat,"oral, 10 mg/kg",2490 ng/mL
COc1ccc(C(C)=O)c(O)c1,male Sprague-Dawley rat,"oral, 100 mg/kg",8460 ng/mL
CCOC(=O)[C@@]12C[C@@H]1[C@@H](n1ccc3c(NC)nc(C#Cc4ccc(Cl)s4)nc31)[C@H](O)[C@@H]2O,male Sprague-Dawley rat,"oral, 10 mg/kg",192 ng/mL
N#Cc1[nH]nnc1-c1cc(Cl)cc(/C=C/c2cccc(C(F)(F)F)c2)c1,male Sprague-Dawley rat,"oral, 10 mg/kg",2670 ng/mL
Cc1c(-c2ccccc2)cccc1N1C(=O)c2cc(CN[C@H](C(=O)O)C(C)O)c(OCc3cccc(C#N)c3)cc2C1=O (stereo partly shown),Sprague-Dawley rat,"intravenous, 5 mg/kg",4350 ng/mL
C=CC(=O)N1CC2CC(n3nc(-c4ccc(C(=O)Nc5ccccn5)cc4)c4c(N)ncnc43)CC2C1 (stereo not shown),male Wistar rat,"oral, 300 mg/kg",6140 ng/mL
O=C1N(Cc2ccccc2Cl)c2ccccc2C12NN=C(c1ccccc1)S2 (stereo not shown),Sprague-Dawley rat,"oral, 40 mg/kg",1190 ng/mL
COc1ccc2c(Cc3ccccc3F)c3n(c(=O)c2c1OC)CCc1cc2c(cc1-3)OCO2,rat,"oral, 5 mg/kg",310 ng/mL
N#Cc1[nH]nnc1-c1csc(-c2ccc(Cl)cc2)n1,male Sprague-Dawley rat,"oral, 10 mg/kg",5230 ng/mL
CNCc1cc(-c2ccccc2F)n(S(=O)(=O)c2cccnc2)c1,male Sprague-Dawley rat,"oral, 10 mg/kg",140 ng/mL
C#Cc1cccc(Nc2ncnc3cc(OCCOC)c(OCCOC)cc23)c1,male Sprague-Dawley rat,"oral, 12 mg/kg, single dose",1580 ng/mL
COCc1nn(Cc2ccc(Cn3ccccc3=O)cc2)cc1C(=O)NCc1c(C#N)ccc(OC)c1F,male Sprague-Dawley rat,"oral, 10 mg/kg",360 ng/mL
N#Cc1ccc(Nc2nc(N)cc(Oc3c(F)cc(-c4ccc(C#N)cc4)cc3F)n2)cc1,Sprague-Dawley rat,"intravenous, 1 mg/kg",251 ng/mL
CCNC(=O)c1nc(-c2ccc3[nH]c(-c4nc(C)no4)cc3c2)c(C)[nH]1,Sprague-Dawley rat,"oral, 10 mg/kg, suspension",2600 nM
CCc1cc(C(=O)NC)c2nccc(N3CCc4c(cc(Cn5ccnc5)cc4-c4cn(C)nc4C(F)(F)F)C3=O)c2c1,male Sprague-Dawley rat,"oral, 50 mg/kg, single dose",6170 ng/mL
